These results are taken from ChEMBL document CHEMBL1135242, “Tricyclic isoxazoles are novel inhibitors of the multidrug resistance protein (MRP1)” (Bioorg Med Chem Lett, 2002).

What is called EC50 is the concentration needed to bring the measured effect to its halfway point.

Assay [1] concerns the target MRP1 (ABCC1, Homo sapiens). Kind of assay: In vitro for its inhibitory activity against MRP1-transfected HeLa-T5 cell line in the presence of doxorubicin.
For another assay, the system named is HeLa. Kind of assay: Competitive inhibition of [3H]LTC4 uptake by MRP1 expressing HeLa-T5 cell membranes. The assay is classed as functional, Homo sapiens.
Assay [2] in a line: Selectivity ratio of average EC50 values was calculated in HL60/ADR cell line and HL60/Vinc cell line. The assay is classed as functional, HL-60. The gist of the method:
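Resistance reversal in MRP1-overexpressing HL60/Adr and P-gp-overexpressing HL60/Vinc cells. Modulator EC50 is the concentration-dependent enhancement of the antiproliferative response to an IC20 concentration of doxorubicin. Cell number is read by alamarBlue reduction. Ratio is the average EC50 in HL60/Vinc divided by the average EC50 in HL60/Adr.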

As to `COc1cc(C(=O)NCc2cccc(-n3c(=O)c4c(C)onc4c4c(Cl)cccc43)c2)cc(OC)c1OC`, in assay [1], the EC50 was found to be 1130 nM.
With `Cc1onc2c1c(=O)n(-c1cccc(CC(=O)Nc3ccccc3)c1)c1cccc(Cl)c21`, the 50% effective concentration (EC50) in assay [1] came to 2300 nM.
In the case of `COc1cc(N(C)C(=O)Cc2cccc(-n3c(=O)c4c(C)onc4c4c(Cl)cccc43)c2)cc(OC)c1OC`, in the assay on HeLa, the EC50 turned out to be 4200 nM. For the same molecule, in assay [2], the Ratio is 4.
Turning to `COc1cc(NC(=O)Cc2cccc(-n3c(=O)c4c(C)onc4c4c(Cl)cccc43)c2)cc(OC)c1OC`, in the assay on HeLa, a half-maximal effect (EC50) was put at 1800 nM.
On to `Cc1ccc(NC(=O)Cc2cccc(-n3c(=O)c4c(C)onc4c4c(Cl)cccc43)c2)cc1`, for which, in assay [1], the EC50 is 3700 nM.
As for `COc1cc(NC(=O)Cc2cccc(-n3c(=O)c4c(C)onc4c4c(Cl)cccc43)c2)cc(OC)c1O`, the EC50 in the assay on HeLa turned out to be 1700 nM; in assay [1] it was 1300 nM. Further, the Ratio in assay [2] is reported as 14.
With `Cc1onc2c1c(=O)n(-c1cccc(CC(=O)Nc3ccc(C#N)cc3)c1)c1cccc(Cl)c21`, the EC50 in assay [1] was determined as 4900 nM.
`COc1cc(OCCc2cccc(-n3c(=O)c4c(C)onc4c4c(Cl)cccc43)c2)cc(OC)c1OC` showed an EC50 in the assay on HeLa of 4400 nM. Moreover, the Ratio in assay [2] is 14.
As to `Cc1onc2c1c(=O)n(-c1cccc(CC(=O)Nc3ccc(C(F)(F)F)cc3)c1)c1cccc(Cl)c21`, in assay [1], the EC50 was above 10000 nM.
